Converted amounts (≈) assume the structure as drawn.

The first assay deals with Candida albicans. As to the kind of experiment: In vitro inhibition of yeast cell growth of candida albicans at a concentration of 100 ug/mL. It is filed as functional.
The inhibition is the change of the read-out against control, counted positive when it falls. High values mean a response far below the control, low ones a response near the control. `CC(C)=CCC/C(C)=C/C(=O)O`: at 100 µg/mL the inhibition was 57%.
With `CC(C)=CCC/C(C)=C/CC/C(C)=C/CO` [FARNESOL], the inhibition at 100 µg/mL was found to be 35%.

For another assay, the system named is Candida albicans. As to the kind of experiment: In vitro inhibition of yeast-to-hypha transition in candida albicans at a concentration of 100 ug/mL. In kind it is functional. The method in brief:
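C. albicans ATCC 10231 grown 48 h at 30 °C in YPD, washed twice in sterile water. DMSO stocks diluted in glucose salts (GS) medium, final DMSO below 0.5%. Cells at 10^5 cells/mL in GS with compound, 4 h at 37 °C. Yeast vs hypha (germ tube) percentages counted microscopically on 200 cells from triplicate dishes, relative to 0.5% DMSO control. Highest concentration tested.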
For the molecule `CC(C)=CCC/C(C)=C/CC/C(C)=C\C(=O)O`, testing at 100 µg/mL gave an inhibition of 18%.

A further assay relates to Candida albicans. As to the kind of experiment: In vitro inhibition of yeast cell growth of candida albicans. In kind it is functional, organism-based.
A word on the IC50: it is the concentration that inhibits the measured activity by half. High values mean weaker potency, low ones greater potency. Consider `CC(C)=CCC/C(C)=C/CC/C(C)=C/C(N)=O`, for which half-maximal inhibition (IC50) was put at 26.3 µg/mL (≈ 112 µM).
Molecule `CC(C)=CCC/C(C)=C/CC/C(C)=C/C(=O)N1CCOCC1` showed an IC50 of 87.5 µg/mL (≈ 286 µM).
For the molecule `CC(C)=CCC/C(C)=C/CC/C(C)=C/C(=O)N(C)C`, the IC50 worked out at 43.7 µg/mL (≈ 166 µM).

A further assay relates to Candida albicans. As to the kind of experiment: In vitro inhibition of yeast cell growth of candida albicans; No inhibition. In kind it is functional, organism-based.
As to `CC(C)=CCC/C(C)=C/CC/C(C)=C/COC(=O)/C=C(\C)CC/C=C(\C)CCC=C(C)C`, the IC50 is > 100 µg/mL.
In the case of `C=CCOC(=O)/C=C(\C)CC/C=C(\C)CCC=C(C)C`, the half-inhibitory concentration (IC50) is > 100 µg/mL.
As to `CC(C)=CCC/C(C)=C/CC/C(C)=C\C(=O)O`, the IC50 is > 100 µg/mL.
Consider `COC(=O)/C=C(\C)CC/C=C(\C)CCC=C(C)C`, for which the concentration for half-maximal inhibition (IC50) was > 100 µg/mL.
`C=CCNC(=O)/C=C(\C)CC/C=C(\C)CCC=C(C)C`: the concentration for half-maximal inhibition (IC50) was > 100 µg/mL.
For the molecule `CC(C)=CCC/C(C)=C/CC/C(C)=C/C(=O)OC/C=C(\C)CCC=C(C)C`, the IC50 is > 100 µg/mL.
As for `CC(C)=CCC/C(C)=C/CC/C(C)=C/C(=O)OCC=C(C)C`, the IC50 is > 100 µg/mL.
Still for that read-out and setting: under `CNC(=O)/C=C(\C)CC/C=C(\C)CCC=C(C)C` stands > 100 µg/mL.
Take `CC(C)=CCC/C(C)=C/CC/C(C)=C/C(=O)OC/C=C/c1ccccc1`: the IC50 was > 100 µg/mL.
For the molecule `CC(C)=CCC/C(C)=C/CC/C(C)=C/C(=O)O`, the half-inhibitory concentration (IC50) was > 100 µg/mL.
Regarding `CC(C)=CCC/C(C)=C/CC/C(C)=C/C(=O)OCc1ccccc1`, the IC50 was > 100 µg/mL.
Same read-out and setting: the same measure for `CC(C)=CCC/C(C)=C/CC/C(C)=C/CC/C(C)=C/C(=O)O` [GERANYLGERANOIC ACID]: > 100 µg/mL.

In the next assay the test system is Candida albicans. As to the kind of experiment: In vitro inhibition of yeast-to-hypha transition in candida albicans. It is filed as functional, organism-based.
`CC(C)=CCC/C(C)=C/CC/C(C)=C/C(N)=O` showed a half-maximal inhibitory concentration (IC50) of 20.7 µg/mL (≈ 88 µM).
For the molecule `CC(C)=CCC/C(C)=C/CC/C(C)=C/C(=O)N1CCOCC1`, the concentration for half-maximal inhibition (IC50) turned out to be 41 µg/mL (≈ 134 µM).
With `CC(C)=CCC/C(C)=C/CC/C(C)=C/C(=O)N(C)C`, the half-maximal inhibitory concentration (IC50) was found to be 16.9 µg/mL (≈ 64.3 µM).
`CC(C)=CCC/C(C)=C/CC/C(C)=C/C(=O)O` returned a half-inhibitory concentration (IC50) of 4.56 µg/mL (≈ 19.3 µM).
Regarding `CC(C)=CCC/C(C)=C/CC/C(C)=C/CO` [FARNESOL], the 50% inhibitory concentration (IC50) stood at 2.82 µg/mL (≈ 12.7 µM).

Another assay deals with Candida albicans. As to the kind of experiment: In vitro inhibition of yeast-to-hypha transition in candida albicans; No inhibition. It is filed as functional, organism-based.
Consider `CC(C)=CCC/C(C)=C/CC/C(C)=C/COC(=O)/C=C(\C)CC/C=C(\C)CCC=C(C)C`, for which the concentration for half-maximal inhibition (IC50) was > 100 µg/mL.
`C=CCOC(=O)/C=C(\C)CC/C=C(\C)CCC=C(C)C`: the concentration for half-maximal inhibition (IC50) is > 100 µg/mL.
Take `CC(C)=CCC/C(C)=C/C(=O)O`: the IC50 is > 100 µg/mL.
On to `COC(=O)/C=C(\C)CC/C=C(\C)CCC=C(C)C`, for which the 50% inhibitory concentration (IC50) is > 100 µg/mL.
As to `C=CCNC(=O)/C=C(\C)CC/C=C(\C)CCC=C(C)C`, the half-inhibitory concentration (IC50) is > 100 µg/mL.
On to `CC(C)=CCC/C(C)=C/CC/C(C)=C/C(=O)OC/C=C(\C)CCC=C(C)C`, for which the half-maximal inhibitory concentration (IC50) was > 100 µg/mL.
On to `CC(C)=CCC/C(C)=C/CC/C(C)=C/C(=O)OCC=C(C)C`, for which the 50% inhibitory concentration (IC50) is > 100 µg/mL.
Take `CNC(=O)/C=C(\C)CC/C=C(\C)CCC=C(C)C`: the 50% inhibitory concentration (IC50) is > 100 µg/mL.
Consider `CC(C)=CCC/C(C)=C/CC/C(C)=C/C(=O)OC/C=C/c1ccccc1`, for which the IC50 was > 100 µg/mL.
For the molecule `CC(C)=CCC/C(C)=C/CC/C(C)=C/C(=O)OCc1ccccc1`, the IC50 is > 100 µg/mL.
In the case of `CC(C)=CCC/C(C)=C/CC/C(C)=C/CC/C(C)=C/C(=O)O` [GERANYLGERANOIC ACID], the IC50 was > 100 µg/mL.

The record behind these values is ChEMBL document CHEMBL1135243, “Evaluation of morphogenic regulatory activity of farnesoic acid and its derivatives against Candida albicans dimorphism” (Bioorg Med Chem Lett, 2002).
